# Measurements collected from several papers.
# Each line is one published result; the experiments were not run side by side. pIC50: −log10 of the molar value.
# PTPN1: Tyrosine-protein phosphatase non-receptor type 1 (PTPN1, Homo sapiens, UniProt P18031)
# LDHA: L-lactate dehydrogenase A chain (LDHA, Homo sapiens, UniProt P00338)
# MAOA: Amine oxidase [flavin-containing] A (MAOA, Homo sapiens, UniProt P21397)
# Acetylcholinesterase: Acetylcholinesterase (Bos taurus, UniProt P23795)
# Integrin alpha-V/beta-3: Integrin alpha-V/beta-3 (Homo sapiens, UniProt P05106+P06756)
Compound,target,read-out,action,technique,pH,pIC50
COc1ccc(N2CCN(C(c3cccs3)C(C)NC(=O)C(=O)NCc3ccco3)CC2)cc1 (centres unmarked),PTPN1,enzyme activity,inhibitor,absorbance,pH 7,4.84
COc1c(O[C@@H]2O[C@H](CO)[C@@H](O)[C@H](O)[C@H]2O)cc2oc(-c3ccc(O)cc3)cc(=O)c2c1O,LDHA,enzyme activity,inhibitor,,pH 7.4,3.68
O=C1C[C@H](c2ccc(O)cc2)Oc2cc(O)ccc21,MAOA,enzyme activity,inhibitor,,,5.00
c1ccc(CCCN2CCN(CCOC(c3ccccc3)c3ccccc3)CC2)cc1,"Glutathione reductase, mitochondrial (GSR, Homo sapiens, UniProt P00390)",enzyme activity,inhibitor,absorbance,,< 4.00
CNC(=O)Oc1cccc2c1OC(C)(C)C2,Acetylcholinesterase,enzyme activity,inhibitor,Ellman,,7.14
CC(C)(C)OC(=O)N1CCN(C(=O)C(=O)CC(=O)c2cccc(OCc3ccccc3)c2)CC1,PTPN1,enzyme activity,inhibitor,absorbance,pH 7,4.40
C[C@@H]1C/C=C/CCCCC(=O)Cc2cc(O)cc(O)c2C(=O)O1,"Mitogen-activated protein kinase kinase kinase 7 (MAP3K7, Homo sapiens, UniProt O43318)",enzyme activity,inhibitor,ATP luminescence,,< 5.00
C#CCN(C)c1nc(NCCCCC2CCN(Cc3ccccc3)CC2)c(C#N)c(-c2ccccc2)c1C#N,MAOA,enzyme activity,inhibitor,fluorescence,,4.94
O=C(Nc1ccc([N+](=O)[O-])cc1[N+](=O)[O-])c1ccc2c(c1)OCO2,MAOA,enzyme activity,inhibitor,,,6.54
CNC(=O)Oc1ccccc1OC(C)C,Acetylcholinesterase,enzyme activity,inhibitor,Ellman,,5.74
Cc1ccc2nc(N3C(=O)C(O)=C(C(=O)OC(C)(C)C)C3c3ccc(-c4ccc(Cl)cc4)o3)sc2c1 (centres unmarked),"UDP-N-acetylglucosamine 1-carboxyvinyltransferase (murA, Escherichia coli K-12, UniProt P0A749)",enzyme activity,inhibitor,,,5.35
O=c1cc(-c2ccc(O)c(O)c2)oc2cc(O[C@@H]3O[C@H](CO)[C@@H](O)[C@H](O)[C@H]3O[C@@H]3O[C@H](CO)[C@@H](O)[C@H](O)[C@H]3O)cc(O)c12,LDHA,enzyme activity,inhibitor,,pH 7.4,3.79
COc1cc(Nc2ncc(F)c(Nc3ccc4c(n3)NC(=O)C(C)(C)O4)n2)cc(OC)c1OC,"Fatty-acid amide hydrolase 1 (Faah, Rattus norvegicus, UniProt P97612)",enzyme activity,inhibitor,,,5.80
Nc1c(S(=O)(=O)O)cc(Nc2ccc(Nc3nc(Cl)nc(Nc4cccc(S(=O)(=O)O)c4)n3)c(S(=O)(=O)O)c2)c2c1C(=O)c1ccccc1C2=O,"P2X purinoceptor 4 (P2RX4, Homo sapiens, UniProt Q99571)",calcium signal,antagonist,,,5.46
CCCCOc1ccc(C(=O)CCN2CCCCC2)cc1,"Histamine H2 receptor (HRH2, Homo sapiens, UniProt P25021)",ligand displacement,,radioligand,,5.50
CC[C@H](C)[C@@H]([C@@H](CC(=O)N1CCC[C@H]1[C@H](OC)[C@@H](C)C(=O)N[C@@H](Cc1ccccc1)C(=O)O)OC)N(C)C(=O)[C@@H](NC(=O)[C@H](C(C)C)N(C)C(=O)OCc1ccc(NC(=O)[C@H](C)NC(=O)[C@@H](NC(=O)CCc2cn(CCOCCOCCOCCOCC(=O)NCc3ccc(CN4C(=O)[C@H]5CC(=O)N[C@H](C(=O)O)CC(=O)NCC(=O)N[C@@H](CCCNC(=N)N)C(=O)NC[C@H]4C(=O)N5)cc3)nn2)C(C)C)cc1)C(C)C,Integrin alpha-V/beta-3,ligand displacement,,,,7.36
CNC(=O)Oc1cccc2c1OC(C)(C)O2,Acetylcholinesterase,enzyme activity,inhibitor,Ellman,,6.71
CC[C@H](C)[C@@H]([C@@H](CC(=O)N1CCC[C@H]1[C@H](OC)[C@@H](C)C(=O)N[C@H](C)[C@@H](O)c1ccccc1)OC)N(C)C(=O)[C@@H](NC(=O)[C@H](C(C)C)N(C)C(=O)OCc1ccc(NC(=O)[C@H](C)NC(=O)[C@@H](NC(=O)CCc2cn(CCOCCOCCOCCOCC(=O)NCc3ccc(CN4C(=O)[C@H]5CC(=O)N[C@H](C(=O)O)CC(=O)NCC(=O)N[C@@H](CCCNC(=N)N)C(=O)NC[C@H]4C(=O)N5)cc3)nn2)C(C)C)cc1)C(C)C,Integrin alpha-V/beta-3,ligand displacement,,,,7.44
NC(Cc1ccc(C(F)(F)[P-](F)(F)(F)(F)F)cc1)C(=O)O (centres unmarked),PTPN1,enzyme activity,inhibitor,,,3.91
CCCc1c(C2CCCCN2CCN2CCOCC2)[nH]c2cc(OC(F)(F)F)ccc12 (centres unmarked),"Plasma membrane ATPase 1 (PMA1, Saccharomyces cerevisiae, UniProt P05030)",ATPase activity,inhibitor,,,4.57
